Measured values published in ChEMBL document CHEMBL1150299, “Design, synthesis, and application of novel triclosan prodrugs as potential antimalarial and antibacterial agents” (Bioorg Med Chem, 2008).
In brackets after ≈: the same amount, converted by molar mass.

Experiments:
Escherichia coli [1] = assay: Antibacterial activity against wild type Escherichia coli K12 after 12 hrs by microdilution method; type: functional, organism-based; settings: K12, 12 h
In short: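 Wild-type K12 grown in LB to mid-log, diluted 100-fold; 100 µl used to inoculate tubes of 10 mL LB containing inhibitor (stocks about 10 mM in DMSO). IC50 is the mean of at least three sets; values are means ± SD of at least three experiments in duplicate.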

Plasmodium falciparum [2] = assay: Antimalarial activity against chloroquine-sensitive Plasmodium falciparum FCK2; type: functional, organism-based
[3] = Stability at -10 to 40 degC after 24 hrs by FPLC assay; type: physicochemical
In short: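 Prodrugs held in Luria Broth (pH 7.2) for 24 h at temperatures between -10 and 40 °C. Release of triclosan monitored by FPLC with UV detection.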

Escherichia coli [4] = assay: Stability assessed as half life of prodrug disappearance in Escherichia coli culture; type: ADME, organism-based; settings: in vivo
In short: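 E. coli cultures exposed to prodrug for 0, 2, 5, 10 and 20 min, then pelleted at 4 °C, washed in LB and resuspended in 50 mM Tris pH 7.5. Extracts cleaned by solid-phase extraction with methanol elution, then run on C18 reverse-phase FPLC with isocratic acetonitrile and UV detection at 230 nm. Half-life taken from prodrug disappearance.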

Plasmodium falciparum [5] = assay: Stability assessed as half life of prodrug disappearance in Plasmodium falciparum culture; type: ADME, organism-based; settings: in vivo
In short: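 Synchronized young-trophozoite cultures treated with prodrug for 0, 0.5, 3, 6, 12, 18, 24 and 36 h. Parasites isolated into PBS, processed by solid-phase extraction, then analysed by C18 reverse-phase FPLC with absorbance at 230 nm. Half-life derived from loss of the prodrug peak.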

Structure (SMILES) | IC50 (Escherichia coli [1]) [nM] | IC50 (Plasmodium falciparum [2]) [nM] | MIC (Plasmodium falciparum [2]) [µM] | Stability [3] | MIC (Escherichia coli [1]) [µM] | t1/2 (Escherichia coli [4]) [min] | t1/2 (Plasmodium falciparum [5]) [h]
CCCCC(=O)Oc1cc(Cl)ccc1Oc1ccc(Cl)cc1Cl | 140000 | 8900 | 33.8 (≈ 12.6 µg/mL) | Stable |  |  | 
NC(=O)CCC(=O)Oc1cc(Cl)ccc1Oc1ccc(Cl)cc1Cl | 220 | 6700 | 27.9 (≈ 10.8 µg/mL) | Stable | 0.6 (≈ 0.233 µg/mL) | 12 | 
C[N+](C)(C)CCOC(=O)CCCC(=O)Oc1cc(Cl)ccc1Oc1ccc(Cl)cc1Cl.[Cl-] | 420 | 3020 | 19.7 | Stable | 1 | 8 | 
O=C(Oc1cc(Cl)ccc1Oc1ccc(Cl)cc1Cl)c1cccnc1 | 3100 | 1150 | 9.7 (≈ 3.83 µg/mL) | Stable | 9 (≈ 3.55 µg/mL) |  | 
Oc1cc(Cl)ccc1Oc1ccc(Cl)cc1Cl [TRICLOSAN] | 750 | 2290 | 17.6 (≈ 5.1 µg/mL) | Stable | 1 (≈ 0.29 µg/mL) |  | 

Second part, the compound after the results:

IC50 (Escherichia coli [1]) [nM] | IC50 (Plasmodium falciparum [2]) [nM] | MIC (Plasmodium falciparum [2]) [µM] | Stability [3] | MIC (Escherichia coli [1]) [µM] | t1/2 (Escherichia coli [4]) [min] | t1/2 (Plasmodium falciparum [5]) [h] | Structure (SMILES)
3600 | 2070 | 13.7 | Stable | 10.2 |  |  | C[n+]1cccc(C(=O)Oc2cc(Cl)ccc2Oc2ccc(Cl)cc2Cl)c1.[Cl-]
260 | 620 | 7.9 (≈ 3.75 µg/mL) | Stable | 0.55 (≈ 0.261 µg/mL) | 6 | 9.45 | CN(C)CCOC(=O)CCCC(=O)Oc1cc(Cl)ccc1Oc1ccc(Cl)cc1Cl
77000 | 680 | 6.2 (≈ 2.4 µg/mL) | Stable |  |  | 9.53 | CC(=O)CCC(=O)Oc1cc(Cl)ccc1Oc1ccc(Cl)cc1Cl
330 | 520 | 4.8 (≈ 1.94 µg/mL) | Stable | 0.75 (≈ 0.303 µg/mL) | 9 | 9.5 | O=C(O)CCCC(=O)Oc1cc(Cl)ccc1Oc1ccc(Cl)cc1Cl
